Experimental data as given in paper PMC6792223 (Chemistry of Materials, 2019).

How the values were obtained:
[1] = test system: Human-adipose-derived stem cells (hADSCs); experiment: Live/dead assay of cells cultured on the hydrogels; assay type: cell-based; settings: 4 days in culture, live/dead staining
Summary of the method: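 GdL-formed gels at 1:0, 4:1, 1:1, 1:4 and 0:1 PA-E3/DBS-COOH were cross-linked with 50 mM CaCl2 and PBS-washed to pH 7. hADSCs were seeded at 5000 cells/mL and cultured 4 days at 37 °C, 5% CO2, with tissue-culture plastic as reference. Stained 30 min with calcein AM (live, green) and ethidium homodimer-1 (dead, red); imaged by confocal microscopy.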

[2] = Optical appearance of the hydrogels; assay type: physicochemical; settings: 10 mM gelator, gelation by GdL acidification overnight; visual
Summary of the method: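 Gelators at 10 mM in PBS (pH 7.4) were dissolved with 0.5 M NaOH (to pH 9), either singly or mixed at 100/0, 80/20, 50/50, 20/80 and 0/100 molar % (10 mM total). Solutions were shaken with GdL (4 mg per vial) until dissolved, then left overnight to gel.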

[3] = aqueous; cited from earlier work
proteinase K = proteinase K (Parengyodontium album, UniProt P06873); experiment: Hydrogel weight loss in proteinase K solution or PBS; assay type: in vitro ADME; settings: PBS 1× without enzyme, 37 °C, 22 days
Sequence of proteinase K (P06873 106-384, species assumed): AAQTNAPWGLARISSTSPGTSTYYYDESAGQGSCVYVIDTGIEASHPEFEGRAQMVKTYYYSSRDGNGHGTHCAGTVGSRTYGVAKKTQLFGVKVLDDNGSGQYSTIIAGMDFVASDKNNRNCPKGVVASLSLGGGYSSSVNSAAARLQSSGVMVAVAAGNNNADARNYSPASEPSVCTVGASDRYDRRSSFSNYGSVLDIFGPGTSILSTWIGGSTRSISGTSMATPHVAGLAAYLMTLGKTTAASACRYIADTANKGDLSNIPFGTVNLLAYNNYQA
Summary of the method: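 Gels (10 mM PA-E3, 10 mM DBS-COOH, or 5 mM/5 mM mixture) formed by GdL acidification, soaked 1 h in PBS, then incubated at 37 °C in proteinase K (5 mg/mL in PBS) or PBS 1× alone; solutions renewed after each weighing at intervals up to 22 days; weight loss = (Wf – Wi)/Wi × 100 versus initial weight.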

Row | Optical appearance of hydrogel (transparency) [2] | Weight ratio of hydrogel in PBS (proteinase K) | Molecule | Live cell coverage of hydrogel ([1]; confocal imaging) | Cell viability on hydrogel compared with PA-E3 hydrogels ([1]; qualitative comparison) | pKa of the terminal carboxylic acid [3]
1 | translucent |  | O=C(O)c1ccc([C@@H]2OC[C@@H]3O[C@H](c4ccc(C(=O)O)cc4)O[C@H]([C@H](O)CO)[C@@H]3O2)cc1 [DBS-COOH] | fully covered with live cells | more viable | 4–5
2 | optically transparent | remained constant | CH3-(CH2)14-CONH-VVVAAAEEE-CONH2 [PA-E3] |  |  | 4–5
